hERG protect: shields human hERG channel from block by proarrhythmic agents | AID 1511 | activation (rescue from dofetilide block), less the hit threshold, % at 10 µM | actives 0.51% (n = 310,000) | CHO-hERG, FluxOR thallium flux, dofetilide IC70 present | Q12809;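 active = activation above the mean of controls blocked by dofetilide plus 5 SD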;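 note: thallium influx through hERG after potassium depolarization seen as dye fluorescence rise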
Kir21 block: Kir2.1 (mouse) channel inhibition | P35561 | HEK293-Kir2.1, FluxOR thallium flux fluorescence; active compounds read low | B-score at 10 µM | actives 0.85% (n = 310,000);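 active = fluorescence ratio B-score at or below minus 3 SD of library scores, with starting-brightness B-score within 2 SD, cut at about -4.2 in these data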;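 note: channel flux triggered by added potassium and thallium sulfate stimulus; B-score of peak minus minimum fluorescence over baseline after thallium stimulus; more negative B-score means stronger Kir2.1 block with less thallium influx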
Target sequence (P35561 whole entry, looked up): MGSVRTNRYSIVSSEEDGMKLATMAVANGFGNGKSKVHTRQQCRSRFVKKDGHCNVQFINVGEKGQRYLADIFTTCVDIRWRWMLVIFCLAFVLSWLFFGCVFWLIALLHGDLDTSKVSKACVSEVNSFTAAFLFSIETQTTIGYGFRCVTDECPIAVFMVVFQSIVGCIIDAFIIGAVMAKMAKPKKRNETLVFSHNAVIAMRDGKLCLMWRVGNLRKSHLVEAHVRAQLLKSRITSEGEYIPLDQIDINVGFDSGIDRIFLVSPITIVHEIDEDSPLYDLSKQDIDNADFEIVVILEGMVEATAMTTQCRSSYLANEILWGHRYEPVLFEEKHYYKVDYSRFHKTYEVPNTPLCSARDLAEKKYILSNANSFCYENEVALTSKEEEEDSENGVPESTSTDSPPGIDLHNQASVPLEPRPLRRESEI
KCNQ1 act: potentiates or activates the human KCNQ1 potassium channel. P51787. CHO-K1 KCNQ1, thallium flux FluxOR fluorescence; active compounds read high. B-score at 10 µM. actives 0.35% (n = 310,000). AID 2648;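 active = fluorescence ratio B-score, a plate-corrected score, at least three library SD, with initial intensity B-score within 5 SD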
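Test system: CHO-K1 cells stably expressing KCNQ1 / Medium: assay buffer / Also added: depolarizing K+/Tl+ stimulus, K2SO4 and Tl2SO4 each 12.5 mM in 5x stock / Incubation: 90 min dye loading and 20 min compound exposure, both at room temperature / Signal: thallium influx via FluxOR fluorescence, kinetic imaging / Evaluation: B score of baseline-normalized fluorescence ratio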
KCNK3 block: human KCNK3 channel inhibition, primary screen; actives 0.84% (n = 340,000); O14649; B-score at 10 µM; CHO-KCNK3 thallium flux, FluxOR fluorescence; active compounds read low;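 active = B-score under library mean minus 4 SD, starting fluorescence ratio at most library mean plus 5 SD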;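 note: more negative B-score means stronger inhibition of thallium flux through KCNK3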
KCNQ1 inh: inhibitors of human KCNQ1 potassium channel. P51787. CHO-K1 KCNQ1, FluxOR thallium flux fluorescence; active compounds read high. B-score at 10 µM. actives 1.3% (n = 310,000). AID 2642;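 active = compounds whose thallium flux B-score, printed positive for inhibition, exceeds three library SD while starting fluorescence stays within three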;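 note: channel opened by potassium depolarization with thallium stimulus after 20 min compound exposure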
KCNK9 inh: blocks the human KCNK9 two-pore domain potassium channel. B-score at 10 µM. HEK293 KCNK9, FluxOR thallium flux fluorescence; active compounds read low. actives 1.2% (n = 310,000). Q9NPC2;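 active = ratio B-score over 3 SD below the library mean, with starting fluorescence within 5 SD of its mean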;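 note: negative B-score means less thallium flux so channel inhibition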
KCNK9 inh conf: human KCNK9 inhibitor confirmation; actives 43% (n = 4,900); shares compounds with KCNK9 inh; HEK293 KCNK9 cells, FluxOR thallium flux fluorescence; inhibition, % at 10 µM;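 active = thallium signal inhibited by more than 5 SD of the compound-free buffer control wells, on both duplicate plates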
Kir2-1 spec: selectivity of KCNK9 modulators against mouse Kir2.1. shares compounds with KCNK9 inh. Kir2.1 cells, FluxOR thallium flux fluorescence. inhibition, % at 10 µM. actives 4% (n = 4,900). AID 492993;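 active = thallium signal drop more than 5 SD beyond the mean of the no-compound control wells, seen in both duplicate plates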;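 note: signal is fluorescence rise after thallium addition divided by baseline fluorescence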
KCNK9 uninduced: second counter-screen for KCNK9 modulators: effect in non-induced cells; AID 492997; actives 40% (n = 4,900); shares compounds with KCNK9 inh; non-induced KCNK9-HEK293, FluxOR thallium flux; inhibition, % at 10 µM;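 active = thallium signal drop beyond 5 SD of the untreated control mean, on both duplicate plates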
Numbers stand for hits; - = inactive; . = not tested or not shown. Only some compounds are listed: those with a hit (about 3.7% of all), similar ones and a draw of the others.

SMILES | hERG protect | Kir21 block | KCNQ1 act | KCNK3 block | KCNQ1 inh | KCNK9 inh | KCNK9 inh conf | Kir2-1 spec | KCNK9 uninduced
CCOC(=O)c1c(NC(=O)C(C)Sc2cccc[n+]2[O-])sc2c1CCN(Cc1ccccc1)C2 (centres undefined) | . | . | . | - | . | . | . | . | .
Cc1ccc(Cn2ccc(NC(=O)c3cc(-c4ccc(Cl)cc4)on3)n2)cc1 | - | - | - | - | - | - | . | . | .
COC(=O)c1ccc(NC(=O)CN2CCN(S(=O)(=O)c3ccc(Br)cc3)CC2)cc1 | - | - | - | - | - | - | . | . | .
c1ccc(Cc2cc[n+](Cc3ccccn3)cc2)cc1 | - | - | - | - | - | - | . | . | .
CC(C)(C)n1nnnc1C(c1ccc(C(F)(F)F)cc1)N(Cc1ccccc1)Cc1ccco1 (centres undefined) | - | - | - | - | 6 | -11 | 52% | - | 33%
CC(=O)NS(=O)(=O)c1ccc(NC(=O)c2oc3c(Cl)cccc3c2C)cc1 | - | - | - | . | - | - | . | . | .
CN(C)c1oc(-c2ccccc2Cl)nc1C#N | - | - | - | - | - | - | . | . | .
COC(=O)c1cn(C(=O)c2ccc(C)cc2C)c2ccccc12 | - | - | - | - | - | - | - | - | 32%
CSc1ccc(Cl)c(C(=O)OCC(=O)N2CCN(c3ccccc3)CC2)c1 | . | . | . | - | . | . | . | . | .
C=CCc1ccc(O)c(-c2ccc(O)c(CC=C)c2)c1 | - | - | - | - | - | -18.4 | 76.5% | - | 42.5%
COc1ccccc1-n1c(SC(C)C(=O)NCC2CCCO2)nc2cc(Cl)ccc2c1=O (centres undefined) | - | - | - | - | - | - | . | . | .
CCOC(=O)C(CCc1ccccn1)c1ccccc1 (centres undefined) | . | . | . | - | . | . | . | . | .
Cc1ccc(S(=O)(=O)N(C)c2ccc(OC(=O)COc3ccccc3)cc2)cc1 | . | . | . | - | . | . | . | . | .
CCC1=C(OC(=O)N(CC)CC)N2C(=O)OC(=NCCc3c[nH]c4ccccc34)[C@]2(Cc2ccccc2)[C@H]2C1=CC[C@H]1C(=O)N(C)C(=O)[C@H]12 | - | - | - | - | - | -9.5 | 41% | - | 40%
C/C(=C/C=N/Nc1nc(N2CCCCC2)nc(N2CCCCC2)n1)c1ccccc1 | - | - | - | - | - | -8.7 | 44% | - | -
CN(Cc1ccccc1)C(=O)COc1ccc(Br)cc1Cl | - | - | - | - | - | -12 | 37% | - | 30%
O=C(/C=C/c1ccc(Cl)cc1Cl)c1nc2ccccc2[nH]1 | - | - | - | - | - | - | . | . | .
Cc1oc(CC(C)C)cc1C(=O)Nc1cccc2ccccc12 | - | - | - | - | - | -9.5 | - | - | 40%
CCOc1ccc(OCCC(=O)N(CCCOC)c2c(N)n(Cc3ccccc3)c(=O)[nH]c2=O)cc1 | - | - | - | - | - | - | . | . | .
COc1cc(/C=N/Nc2nc(Nc3ccccc3)nc(-n3nc(C)cc3C)n2)cc(OC)c1OC | - | - | - | - | 8 | -9.4 | 46% | - | -
O=C(OC1CCN(c2ncc(C(F)(F)F)cc2Cl)CC1)c1ccc(Cl)cc1 | - | - | - | - | - | - | - | - | -
COc1ccc(-c2cccc(CCC(=O)N3CCN(c4cc(C)ccc4C)CC3)c2)cc1 | . | . | . | - | . | . | . | . | .
Cc1ccc(SCC(=O)N(Cc2nc(-c3ccccc3)no2)C(C)C)cc1 | - | - | - | - | - | - | - | - | 28%
N#Cc1nc(Cc2ccccc2)oc1N1CCN(c2cccc(Cl)c2)CC1 | - | - | - | - | - | -11 | 38% | - | -
CN=C(Nc1cccnc1)c1ccccc1 | - | - | - | - | - | - | . | . | .
SMILES | hERG protect | Kir21 block | KCNQ1 act | KCNK3 block | KCNQ1 inh | KCNK9 inh | KCNK9 inh conf | Kir2-1 spec | KCNK9 uninduced
CCc1ccc(NC(=O)NCCCN2CCCC2=O)cc1 | - | - | - | - | - | - | . | . | .
CCOc1ccccc1OCC(=O)OC(C)C(=O)Nc1ncc(Cl)cc1Cl (centres undefined) | . | . | . | - | . | . | . | . | .
CC(C)(C)n1nnnc1C(c1ccc(C(F)(F)F)cc1)N(Cc1ccc(F)cc1)Cc1ccco1 (centres undefined) | - | - | - | - | - | -10 | 42% | - | 31%
Cn1c(=O)c2[nH]c(N=Nc3ccc(N)cc3N)nc2n(C)c1=O | - | - | - | - | - | - | . | . | .
CC1=NN(c2ccccc2)C(=O)/C1=C\C=C1\N(C)c2ccccc2C1(C)C | - | - | - | - | - | -9.1 | - | - | -
COc1cc(C)c(NC(=O)C(=S)NCc2ccccc2)cc1C | - | - | - | - | - | - | - | - | 27%
Cc1ccc(OCCN(C)C(=O)c2cc(COc3ccc(F)cc3F)on2)cc1 | - | - | - | - | - | - | - | - | -
O=C(CSc1ccc2ccccc2n1)N1CCC(c2noc3ccc(F)cc23)CC1 | - | - | - | - | - | -9 | - | - | -
CCOC(=O)C1=C(C)N(C)C(=S)N(C)C1c1ccc(OC)cc1 (centres undefined) | - | - | - | - | - | - | . | . | .
COC(=O)c1ccc(S(=O)(=O)N2CCN(C(c3ccccc3)c3ccccc3)CC2)n1C | - | - | - | - | - | - | - | - | -
Cc1ccc(S(=O)(=O)N2CCN(C(=O)COC(=O)Cc3ccc(Cl)cc3)CC2)c(C)c1 | . | . | . | - | . | . | . | . | .
CC(OC(=O)CCN1C(=O)C2CC=CCC2C1=O)C(=O)Nc1ccc(F)cc1 (centres undefined) | . | . | . | - | . | . | . | . | .
Cc1ccc(C)n1-c1nn(S(=O)(=O)c2cccc(C(F)(F)F)c2)c2cccc(F)c12 | - | - | - | - | - | -13.6 | 60.0% | - | 30.5%
CCC(c1ccccc1)c1nnc(NC(=O)c2ccco2)s1 (centres undefined) | - | - | - | - | - | -8.7 | - | - | -
COc1ccccc1-n1c(SCC(=O)Nc2cccc(S(N)(=O)=O)c2)nc2ccccc2c1=O | - | - | - | - | - | -8.4 | 34% | - | -
Cc1cccc(N2CCN(Cc3nc(-c4ccccc4Cl)oc3C)CC2)n1 | - | - | - | - | - | - | - | - | -
c1cnc2nc(-c3ccc4c(c3)OCO4)cn2c1 | - | - | - | - | - | - | . | . | .
Cc1ccccc1NC(=O)c1oc(=O)c2ccccc2c1-c1ccccc1 | - | - | - | - | - | - | . | . | .
O=C(NCCCn1ccnc1)c1ccc(Br)s1 | - | - | - | - | - | - | . | . | .
Clc1ccc(Cl)c(OCCN2CCCC2)c1 | - | - | - | - | - | - | . | . | .
Cc1ccc(C(=O)CSc2nc(-c3ccccc3)ccc2C#N)cc1 | - | - | - | - | - | - | . | . | .
Cc1cc(C)c2cc(C(=O)N3CCC(Cc4ccccc4)CC3)[nH]c2c1 | - | - | - | - | - | - | - | - | -

Screens deposited in PubChem BioAssay by Johns Hopkins Ion Channel Center.
